The values below come from ChEMBL document CHEMBL4325822, “Discovery of a tetrazolyl β-carboline with in vitro and in vivo osteoprotective activity under estrogen-deficient conditions” (Medchemcomm, 2018).

Structures are written as SMILES. Calls of active or inactive are those of the source. The calls are words filed in the database; no cut-off is given here.

A word on the EC50: it is the concentration needed to bring the measured effect to its halfway point. What is called Emax is the maximal effect, on the per cent scale that the assay sets.

Series [1] in a line: Induction of osteoblast differentiation in Sprague-Dawley rat calvarial osteoblasts assessed as alkaline phosphatase activity after 48 hrs using PNPP as substrate by spectrophotometric method. The note with it: Rattus norvegicus, Sprague-Dawley, Calvarial osteoblast, 48 h; read-out: EC50. It counts as functional, cell-based. An outline of the steps:
(§1)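 Calvarial osteoblasts at 2 × 10³ cells/well. Treated 48 h with varied concentrations in differentiation medium (5% charcoal-treated FBS, 10 mM β-glycerophosphate, 50 µg·mL⁻¹ ascorbic acid). Total ALP read with PNPP substrate at 405 nm. Cell-free wells check for compound interference with substrate or absorbance.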

Series [2] in a line: Induction of osteoblast differentiation in Sprague-Dawley rat calvarial osteoblasts assessed as alkaline phosphatase activity at 10 pM after 48 hrs using PNPP as substrate by spectrophotometric method relative to control. It is filed as functional. In outline:
as §1

Series [3] has as its system Calvarial osteoblast. In words: Osteogenic activity in Sprague-Dawley rat calvarial osteoblasts assessed as mineralized nodule formation at 10 nM after 21 days by alizarin red-S staining based colorimetric method. It counts as functional. In outline:
(§2)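 Osteoblasts at 10,000–15,000 cells/cm² in duplicate plates, 21 days in differentiation medium, medium changed every 48 h. Cells fixed in 4% PFA, stained with alizarin red-S (40 mM, pH 4.5, 30 min) and photographed. Stain extracted with 10% acetic acid, pH brought to 4.5 with ammonium hydroxide, read at 405 nm, normalized to cell number.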

Series [4] is described as follows: Increase in BMP2 mRNA expression in Sprague-Dawley rat calvarial osteoblasts at 10 nM by RT-PCR method relative to control. It is filed as functional, Calvarial osteoblast. In outline:
(§3)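 Primary calvarial osteoblasts were lysed in TRIzol after treatment, and total RNA was extracted. Transcripts were quantified by real-time PCR using the comparative CT (ΔΔCT) method.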

Series [5] can be described thus: Induction of osteoblast differentiation in Sprague-Dawley rat calvarial osteoblasts assessed as alkaline phosphatase activity at 10 nM after 48 hrs using PNPP as substrate by spectrophotometric method relative to control. It is filed as functional. In outline: as §1
The test system of series [6] is Calvarial osteoblast. The series can be described thus: Cytotoxicity against Sprague-Dawley rat calvarial osteoblasts assessed as reduction in cell viability at 0.000001 to 1 uM after 48 hrs by MTT assay. It counts as cell-based. In outline:
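Osteoblasts came from pooled calvaria of 1-2-day-old Sprague-Dawley pups, isolated by sequential dispase/collagenase digestion. Cells were exposed to compound at 1 pM to 1 µM for 48 h, and viability was measured by MTT.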
Background: Formazan colour is commonly taken as a measure of viable cells.

Series [7] in a line: Increase in Runx2 mRNA expression in Sprague-Dawley rat calvarial osteoblasts at 10 nM by RT-PCR method relative to control. It is filed as functional, Calvarial osteoblast.
Series [8] relates to Calvarial osteoblast. The series can be described thus: Increase in OCN protein expression in Sprague-Dawley rat calvarial osteoblasts at 10 nM after 48 hrs by Western blot analysis. It is filed as functional, cell-based. An outline of the steps:
(§4)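 Rat calvarial osteoblasts at 60-70% confluence were treated 48 h. Whole-cell lysates were blotted, blocked in 5% milk, and probed with primary antibody overnight at 4 °C, then with HRP secondary and ECL detection. Densitometry was normalized to β-actin; fold change versus untreated cells, three independent experiments, mean ± SEM.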
For orientation: In western blotting, separated proteins are transferred to a membrane and probed.

Series [9] relates to Calvarial osteoblast. The series can be described thus: Increase in Runx2 protein expression in Sprague-Dawley rat calvarial osteoblasts at 10 nM after 48 hrs by Western blot analysis. It counts as functional, cell-based. In outline:
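Rat calvarial osteoblasts (pooled 1–2-day pups, collagenase/dispase digests) at 60–70% confluence treated 48 h. Whole-cell lysates immunoblotted with primary antibody overnight at 4 °C, then HRP secondary, with ECL detection. Densitometry gives fold change normalized to β-actin versus untreated cells. Mean ± SEM of three independent experiments.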

The test system of series [10] is Calvarial osteoblast. The series can be described thus: Osteogenic activity in Sprague-Dawley rat calvarial osteoblasts assessed as mineralized nodule formation at 10 nM after 21 days by alizarin red-S staining based light microscopic method. It counts as functional, cell-based. An outline of the steps:
as §2

For series [11], the system named is Calvarial osteoblast. The series can be described thus: Increase in BMP2 protein expression in Sprague-Dawley rat calvarial osteoblasts at 10 nM after 48 hrs by Western blot analysis. It counts as functional, cell-based. In outline: as §4
Series [12] is described as follows: Increase in OCN mRNA expression in Sprague-Dawley rat calvarial osteoblasts at 10 nM by RT-PCR method relative to control. It is filed as functional, Calvarial osteoblast. An outline of the steps: as §3
The nature of series [13]: Induction of osteoblast differentiation in Sprague-Dawley rat calvarial osteoblasts assessed as alkaline phosphatase activity at 1 nM after 48 hrs using PNPP as substrate by spectrophotometric method relative to control. It counts as functional. In outline:
as §1

Turning to `COC(=O)c1cc2c([nH]c3ccccc32)c(C(c2nnnn2C2CCCCC2)N2CCN(C)CC2)n1` (stereo not given), in series [1], the EC50 is 530 nM. Moreover, the Emax at 10 pM in [2] was determined as 30%.

For the compound `CCOC(=O)c1cc2c([nH]c3ccccc32)c(C(NCc2ccc(OC)cc2)c2nnnn2C(C)(C)C)n1` (stereo not given), the Activity in [3] is 52%; in series [6] it was “Non-Toxic”. In addition, the EC50 in series [1] is 1200 nM. In addition, the “fold change (FC)” value in series [4], in series [7] and in series [12] was 1.8 - 4.6 each time. In [5], the Emax at 0.01 µM worked out at 75%. The result in series [8], in series [9], in series [10] and in [11] was Active.

As to `COC(=O)c1cc2c([nH]c3ccccc32)c(C=O)n1`, the EC50 in series [1] amounted to 545 nM. The Emax at 0.001 µM in series [13] came to 24%.
